Screening data as filed in PubChem.
This is a sample that favours compounds with a hit; in the whole collection about 1.8% have one here.
FLuc stim CS = affects firefly luciferase, flagging false hits in luciferase stimulation screens; P08659; ATPlite luciferase biochemical, luminescence, 10 min; 0 = ATP-free wells, 1 = DMSO control; activation factor at 10 µM; 200,000 tested, under 10 active;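 active means luciferase activation factor, scaled between plate controls, of at least 2 with compound at 10 µM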
Target sequence (P08659 whole entry, looked up): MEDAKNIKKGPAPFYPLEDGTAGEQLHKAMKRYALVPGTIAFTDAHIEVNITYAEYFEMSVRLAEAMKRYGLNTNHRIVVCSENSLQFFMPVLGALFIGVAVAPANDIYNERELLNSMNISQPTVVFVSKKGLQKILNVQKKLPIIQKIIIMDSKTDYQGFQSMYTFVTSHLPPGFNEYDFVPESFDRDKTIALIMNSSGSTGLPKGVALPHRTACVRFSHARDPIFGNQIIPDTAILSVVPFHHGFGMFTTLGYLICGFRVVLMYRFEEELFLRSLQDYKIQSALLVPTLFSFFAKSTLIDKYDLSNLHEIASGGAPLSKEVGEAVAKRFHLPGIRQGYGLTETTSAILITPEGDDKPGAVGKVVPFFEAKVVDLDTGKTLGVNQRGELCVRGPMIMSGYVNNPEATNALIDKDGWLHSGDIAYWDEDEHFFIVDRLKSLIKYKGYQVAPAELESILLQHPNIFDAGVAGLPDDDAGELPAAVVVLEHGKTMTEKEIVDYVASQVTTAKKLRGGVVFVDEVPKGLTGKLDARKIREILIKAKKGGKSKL
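Assay system: Luciferase/luciferin detection reagent, cell-free biochemical luciferase assay / Read-out: luciferase activation / Benchmarks: No-ATP low control, compound-free enzyme-plus-ATP high control / Medium: PBS buffer for ATP / Detection: luminescence measurement of luciferase light output / Schedule: 10 min at ambient temperature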
iPSC survival up = enhancers of human iPSC single-cell survival. survival enhancement, % at 20 µM. hit rate 0.044% among 360,000. hiPSC single-cell survival, ATPlite luminescence; 100% = ROCK inhibitor wells, 0% = DMSO; in the data active means survival enhancement above about 18%;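 further: cells exposed to compounds for 16 hours before the ATP read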
MIN6 prolif-1 = MIN6 beta-cell proliferation induction; hit rate 0.29% among 330,000; MIN6 cells proliferation, ATPlite luminescence, 48 h; cells starved in 0.2% serum; 100% = growth in 10% serum; proliferation, % at 10 µM;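 active means compounds whose signal lies at least 3.5 SD above the mean of all wells on their plate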
PPC-1+TRAIL kill = PPC-1 cancer cell killing with TRAIL present; PPC-1 cells + TRAIL, ATPLite viability luminescence; cell killing (% activity), % at 4 µM or 5 µM; hit rate 0.41% among 220,000; AID 1443;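 active means cell killing above 50% in the first pass at 4 µM, then a duplicate retest at 5 µM averaging 50% or more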
TRAIL sens C8 = caspase-8 TRAIL sensitization. NB7+C8 cells + TRAIL, ATPlite viability luminescence. inhibition (viability loss, TRAIL sensitization), % at 10 µM. hit rate 1% among 360,000;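 active means compounds causing at least 50% loss of cell viability in the single-dose screen, relative to plate controls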
FLuc inh counter = counter-screen for luciferase assay inhibitors: firefly luciferase inhibition; hit rate 1.5% among 200,000; AID 1006; inhibition, % at 10 µM; ATPLite firefly luciferase biochemical luminescence, 10 min; P08659;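 active means inhibition above about 50% when tested at 10 µM, limit read from the data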
MIN6 prolif-2 = MIN6 beta-cell replication induction, confirmed | shares compounds with MIN6 prolif-1 | MIN6 beta-cell proliferation, ATPlite luminescence, 48 h; cells kept in 0.2% serum; scaled between 0.2% and 10% serum | proliferation increase, % at 50 µM | 920 tested, under 10 active;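 active means proliferation increase above 40% at any of the four tested concentrations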
A number is an active result; . = inactive; / = no result shown.

SMILES	FLuc stim CS	iPSC survival up	MIN6 prolif-1	PPC-1+TRAIL kill	TRAIL sens C8	FLuc inh counter	MIN6 prolif-2
CCC(=O)N1c2ccc(S(=O)(=O)N3CCN(c4ccccc4Cl)CC3)cc2CC1C (centres undefined)	/	.	.	/	.	/	/
CC1=NNC(=O)C1CCC(=O)N/N=C/c1ccccc1 (centres undefined)	/	.	.	.	.	/	/
COc1ccccc1C(C)NCC(=O)Nc1ccccc1C(F)(F)F (centres undefined)	.	.	5.3	.	.	.	.
CC1CCCCN1c1ncnc(N)c1[N+](=O)[O-] (centres undefined)	.	.	8.8	.	.	.	.
Cc1ccc(SCCC(=O)N2CCCC2)cc1	.	.	.	.	.	.	/
Brc1cc2c(cc1-c1nc3ccccc3s1)OCO2	/	.	.	/	.	/	/
CCc1nc2ccccc2n1CC(O)COCC1CC=CCC1 (centres undefined)	.	.	12	.	.	.	.
COc1ccccc1NC(=O)C(C)OC(=O)CCSc1ccc(F)cc1 (centres undefined)	/	.	.	/	.	/	/
O=C(NNC(=O)C(c1ccccc1)c1ccccc1)c1ccccc1O	/	.	/	/	.	/	/
Cc1ccc(/C(C#N)=C\c2ccc(N3CCOCC3)o2)cc1	.	.	.	.	.	.	/
CCN(Cc1ccccc1)C(=O)C1CCN(C(=O)Nc2ccccc2)CC1	/	.	.	/	.	/	/
O=C1C=CC(=O)N1c1ccc2c(c1)C(NC(=O)C(F)(F)F)c1ccccc1-2 (centres undefined)	/	.	/	/	.	/	/
O=C1C=C(N2CCOCC2)c2cccc3cccc1c23	/	.	/	/	.	/	/
O=C1CCCCCCC1Sc1ccccc1[N+](=O)[O-] (centres undefined)	.	.	6.2	.	.	.	.
Cc1nnsc1C(=O)NC(=O)Nc1ccc(F)c(Cl)c1	/	.	5.9	.	.	/	.
CCc1nc(CN2CCN(Cc3ccc(F)c(F)c3)C(CCO)C2)c(C)[nH]1 (centres undefined)	.	.	8.6	.	.	.	.
C(=N\n1cnnc1)/c1nc2ccccc2[nH]1	.	.	.	.	.	.	/
NC(=O)c1cc(S(=O)(=O)NCCc2ccc(S(N)(=O)=O)cc2)cs1	/	.	5.5	/	.	/	.
Cc1cccc(C(=O)Nc2nnc(Cc3ccccc3)s2)c1	/	.	.	/	.	/	/
CCOc1nc(Nc2ccccc2F)nc(OCC)n1	/	.	5.0	/	.	/	.
Cc1cc(C2=NNC(=NC3CC3)SC2)c(C)n1-c1c(C)n(C)n(-c2ccccc2)c1=O	.	.	.	.	.	.	/
COCCCn1c(=O)/c(=C\c2ccc(OC(F)F)c(OC)c2)s/c1=C(/C#N)C(N)=O	/	.	9.0	.	.	/	.
Cc1ccc(SCCC(=O)N2CCOCC2)cc1	.	.	5.1	.	.	.	.
CCc1nc2ccccc2c(C(=O)Nc2cc(C)ccc2C)c1C	/	.	5.8	/	.	/	.
C[C@H](NC(=O)[C@@H]1CCCN1C(=O)[C@@H]1CCCN1C(=O)c1cccs1)c1ccccc1	/	.	/	/	.	/	/
SMILES	FLuc stim CS	iPSC survival up	MIN6 prolif-1	PPC-1+TRAIL kill	TRAIL sens C8	FLuc inh counter	MIN6 prolif-2
CCc1c(C)c(C#N)c2nc3ccccc3n2c1N(C)C	.	.	6.0	.	.	.	.
Cc1cc(NS(=O)(=O)c2ccc(NC(=O)CSc3nnc(-c4ccco4)n3C)cc2)nc(C)n1	.	.	5.8	.	.	.	.
O=C(Nc1ccc(Cl)cc1C(=O)NCCN1CCOCC1)c1ccc(Cl)cc1Cl	.	.	.	.	.	.	/
CNC(=O)CC1C(=O)N(c2ccc(Cl)cc2)C(=S)N1NC(=O)c1cccc(F)c1 (centres undefined)	/	.	9.8	/	.	/	.
O=C(CN1C(=O)C2CCCCC2C1=O)Nc1nccs1 (centres undefined)	.	.	.	.	.	.	/
O=[N+]([O-])c1ccc(-n2nnnc2CN2CCCCC2)cc1	.	.	9.3	/	.	.	.
CCOc1ccc(-c2nnc3ccc(SCC(=O)N4CCCCC4)nn23)cc1	.	.	12	.	.	.	.
CCCCC(=O)Nc1ccccc1C#N	.	.	5.8	.	.	.	.
CCc1nnc(NC(=O)OCc2ccccc2)s1	.	.	6.0	.	.	.	.
CCN1CCCC1CNC(=O)c1csc2c1CCCC2 (centres undefined)	.	.	6.4	.	.	.	.
CCOC(=O)c1c(C)[nH]c(C)c1C(=O)COC(=O)/C=C/c1ccccc1[N+](=O)[O-]	/	.	9.1	/	.	/	.
CCOCC(=O)NC1CCc2cc(OC)c(OC)c(OC)c2-c2ccc(SC)c(=O)cc21 (centres undefined)	/	.	/	/	.	/	/
COc1ccc(N2CCN(C(=O)COc3ccc(S(=O)(=O)N4CCOCC4)cc3C)CC2)cc1	/	.	0.0	/	.	/	.
Fc1ccc(OCc2nn[nH]n2)c(F)c1	/	.	7.1	/	.	/	.
COc1cc(CNC(=O)c2ccc3c(c2)S(=O)(=O)c2ccccc2C3=O)cc(OC)c1	/	.	15	/	.	/	.
COc1ccc2oc(C(=O)Nc3nc(-c4ccccn4)cs3)c(C)c2c1	/	.	.	/	.	/	/
CC(C)c1cc(=O)[nH]c(N2CCN(Cc3ccc4c(c3)OCO4)CC2)n1	/	.	8.7	/	.	/	.
CCC(NC(C)C)C(O)c1ccc(O)c2[nH]c(=O)ccc12 (centres undefined)	.	.	19	.	.	.	.
COC(=O)c1sc2nc(C)cc(C)c2c1N	.	.	.	.	.	.	/
